Compound activity as filed in PubChem.
A selection: hits, their analogues and other compounds. The true share with any hit is near 3.1%.
rRNA inh HTS = reduced GFP signal of wild-type E. coli, primary screen, bacterial rRNA inhibitor project, GFP/RFP fluorescence, OD600, single point | E. coli WT GFP vs humanized-ribosome RFP mutants, 24 h; stronger effect = lower value; DMSO median 0, no signal -100 | GFP signal change (wild-type ribosome), % (concentration not given with the values) | hit rate 1.6% among 350,000 | AID 720706, 2013;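 active = significant combined selectivity score with lowered wild-type GFP, culture density cut under 30%, mutant RFP and density less affected; inactive = any of these conditions unmet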
E-sel inducer = E-selectin induction in HUVECs, primary screen, imaging, HUVEC, immunofluorescence imaging, single point. activation, % at 7.58 µM. P16581. hit rate 0.37% among 260,000. normalized: neutral wells 0, TNF-alpha wells 100. AID 686992, 2013;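 active = mean E-selectin-positive cell signal at least 10% of the positive control, reached in at least 60% of replicates, without over 20% cell loss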
Target sequence (P16581 whole entry, looked up): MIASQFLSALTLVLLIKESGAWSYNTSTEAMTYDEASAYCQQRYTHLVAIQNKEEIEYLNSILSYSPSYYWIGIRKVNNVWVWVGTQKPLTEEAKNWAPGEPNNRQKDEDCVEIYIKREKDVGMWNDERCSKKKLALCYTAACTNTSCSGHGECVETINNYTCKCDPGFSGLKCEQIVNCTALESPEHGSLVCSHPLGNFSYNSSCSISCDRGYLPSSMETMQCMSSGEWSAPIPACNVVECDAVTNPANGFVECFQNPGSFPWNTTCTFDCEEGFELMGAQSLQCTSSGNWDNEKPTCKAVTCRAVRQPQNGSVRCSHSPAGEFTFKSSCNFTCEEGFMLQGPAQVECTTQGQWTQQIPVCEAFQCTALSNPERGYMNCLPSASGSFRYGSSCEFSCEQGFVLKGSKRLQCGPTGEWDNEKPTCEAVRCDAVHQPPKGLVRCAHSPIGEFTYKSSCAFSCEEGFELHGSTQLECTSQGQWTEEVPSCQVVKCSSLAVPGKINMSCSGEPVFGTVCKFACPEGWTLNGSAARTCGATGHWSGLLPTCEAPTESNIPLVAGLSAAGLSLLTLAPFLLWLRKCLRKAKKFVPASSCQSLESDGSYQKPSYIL
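assay system = HUVEC, human umbilical vein endothelial cells | input = 3,000 HUVEC seeded per well | medium = EGM-2 growth medium on 0.1% gelatin-coated wells | dosing = one compound dose added by pin transfer | signal = immunofluorescence imaging | read-out basis = % PE-positive cells | control set = TNF-alpha, DMSO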
miR-122 sensor = miR-122 Renilla sensor signal increase in Huh7, primary screen, miR-122 inhibitor project, cell-based, single point, plate reader; activation (reporter increase), % at 12.5 µM; Huh7 miR-122 Renilla luciferase sensor, 48 h; neutral wells = 0, positive control = 100; AID 602342, 2012; hit rate 0.3% among 340,000;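 active = mean replicate activation score at least 90 and every replicate individually at or above 90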;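 also: higher luciferase means less miR-122 activity so hits act as miR-122 inhibitors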
Cneo AK release = Cryptococcus neoformans cell lysis inducers, primary screen, AK release luminescence, single concentration. C. neoformans lysis, adenylate kinase release luminescence, 4 h; normalised: neutral wells 0, clomiphene wells 100. lysis activity, % at 15 µM. hit rate 0.2% among 360,000. AID 651654, 2012;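 active = mean lysis activity across replicates of at least 80%, whatever share of replicates individually reach that level; inactive = mean lysis activity below 80%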
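read-out = cell lysis signal | test system = log-phase Cryptococcus neoformans yeast cells | input = cells at 5 × 10^6 per mL | medium = fresh YPD growth medium | signal = luminescent adenylate kinase detection reagent | timing = 4 h at 37 °C static, read 1 h later | dosing = single dose | controls = Clomiphene as positive lysis control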
DENV2 CPE = inhibitors of DENV2 cytopathic effect, primary screen, cell-based, plate reader, single concentration | DENV2-infected cells, cytopathic effect rescue | AID 651640, 2012 | hit rate 1.7% among 350,000 | CPE inhibition, % at 9.99 µM; in the data active = CPE inhibition above about 20%, passing the limit was not always enough; tested in BHK-21 cells
Each line names hits and unclear results; the compound was inactive in the other large screens; ! = repeats disagree.

C[C@H]1CCCCO[C@@H](CN(C)Cc2ccc(C(=O)Nc3ccccc3N)cc2)[C@@H](C)CN([C@@H](C)CO)C(=O)c2cc(N(C)C)ccc2O1	none (no result: E-sel inducer, miR-122 sensor, Cneo AK release, DENV2 CPE)
COCC(=O)Nc1ccc2c(c1)OC[C@H](C)N(CCC(F)(F)F)C[C@@H](C)[C@H](OC)CN(C)C2=O	none (no result: miR-122 sensor)
COCCN(C(=O)COC(=O)CC(C)c1ccccc1)c1c(N)n(Cc2ccccc2)c(=O)[nH]c1=O (stereo not drawn)	DENV2 CPE 30.7 (no result: Cneo AK release)
CCn1c(=O)c2cc(S(=O)(=O)NC3CCCCC3)ccc2n(CC)c1=O	miR-122 sensor 98 (no result: rRNA inh HTS, E-sel inducer, DENV2 CPE)
COc1ccccc1NC(=O)N[C@@H]1CC[C@H](CCNS(=O)(=O)c2ccccc2)O[C@H]1CO	none (no result: Cneo AK release, DENV2 CPE)
CC(OC(=O)c1ccccc1NCCO)C(=O)NC1CCCCC1C (stereo not drawn)	DENV2 CPE 69
CCOC(=O)c1ccc(-n2ccnc2)c(NC(=O)c2cccc(Br)c2)c1	miR-122 sensor 128 (no result: E-sel inducer)
Cn1c(SCC(=O)c2cc3ccccc3o2)nnc1-c1ccccc1	DENV2 CPE 67
Cc1c(C(=O)N(Cc2ccc(F)cc2)C2CCS(=O)(=O)C2)oc2ccccc12 (stereo not drawn)	rRNA inh HTS -23 (no result: E-sel inducer)
CCCC(=O)N1CC2(CCN(C(=O)C3CCC3)CC2)c2c(n(C)c3cc(OC)ccc23)[C@@H]1CO	DENV2 CPE 22 (no result: miR-122 sensor, Cneo AK release)
O=C(Nc1ccc(F)cc1)N1CC(=O)N2[C@@H](CO)[C@H](c3ccc(C#CC4CC4)cc3)[C@@H]2C1	none (no result: miR-122 sensor, Cneo AK release)
COc1ccc2c3c(n(C)c2c1)[C@@H](CO)N(C(=O)Nc1ccc(F)cc1)CC31CCN(S(=O)(=O)c2cccc(F)c2)CC1	none (no result: miR-122 sensor, Cneo AK release)
CO[C@@H]1CN(C)C(=O)c2cc(NS(=O)(=O)c3ccc(-c4ccccc4)cc3)ccc2OC[C@H](C)NC[C@@H]1C	none
O=C(c1csc2ccccc12)N1CCN(c2ccc(Cl)c(Cl)c2)CC1	none (no result: rRNA inh HTS, E-sel inducer, DENV2 CPE)
CN(Cc1ccccc1)C1=CC(=[N+]2CCCCC2)CC(C)(C)C1	rRNA inh HTS -51 (no result: E-sel inducer)
CC(=O)OCC1=C(C(=O)O)N2C(=O)C(NC(=O)c3ccc(COc4cccc(Cl)c4Cl)o3)C2SC1 (stereo not drawn)	rRNA inh HTS -26
CC(C)(C)c1cc(CCC(=O)NCc2ccccn2)cc(C(C)(C)C)c1O	E-sel inducer 100
C[C@H](O)[C@@H]1CN2CCc3c([nH]c4ccccc34)[C@@H]2C[C@@H]1N(C)C(=O)Nc1ccc(Br)cc1	none
CC(C)COC(=O)N(C)C[C@H]1OCc2ccccc2-c2ccccc2C(=O)N([C@H](C)CO)C[C@@H]1C	none (no result: E-sel inducer, miR-122 sensor, Cneo AK release, DENV2 CPE)
CC(C)(C)[C@H]1C=C(C(=O)N2CCOCC2)O[C@@H](OCc2ccc(CO)cc2)C1	DENV2 CPE 36!
Fc1ccc(CNC(=S)NCc2ccc(F)cc2)cc1	rRNA inh HTS -31.1 (no result: miR-122 sensor, Cneo AK release)
COc1ccc(-c2sc(Nc3ccccc3)n[n+]2-c2ccc(F)cc2)cc1Br	DENV2 CPE inconclusive (no result: E-sel inducer)
COc1ccc(-c2cc(C(=O)OCC(=O)N(C)C)c3ccccc3n2)cc1	none (no result: rRNA inh HTS, E-sel inducer, DENV2 CPE)
CC(=O)c1cccc(NC(=S)NC(=O)c2cncc(Br)c2)c1	none (no result: E-sel inducer)
OCCNc1nc(Nc2ccc(Cl)cc2)nc(N2CCCC2)n1	none (no result: miR-122 sensor)
CCn1c(SCc2ccc(Cl)cc2)nc2nc3c(cc2c1=O)CCCC3	rRNA inh HTS -22.2 (no result: E-sel inducer)
COc1ccc2c3c([nH]c2c1)[C@H](CO)N(C(=O)C1CCOCC1)CC31CCN(C(=O)NC(C)C)CC1	none (no result: miR-122 sensor, Cneo AK release)
Cc1noc(C)c1NC(=O)Nc1ccc2c(c1)C(=O)N([C@@H](C)CO)C[C@H](C)[C@@H](CN(C)C(=O)CCCN(C)C)OCCCC[C@@H](C)O2	DENV2 CPE 86
O=C(Nc1cccnc1)c1ccccc1NS(=O)(=O)c1ccc(F)cc1	rRNA inh HTS -32
CCCc1cn([C@@H]2C[C@@H]3O[C@H](CO)CC[C@@H]3O[C@@H]2CCc2ccc(-c3cccc(OC)c3)cc2)nn1	none (no result: rRNA inh HTS, E-sel inducer, miR-122 sensor, Cneo AK release)
CN(C)CC(=O)Nc1ccc2c(c1)[C@@H]1C[C@@H](CC(=O)NC3CCCCC3)O[C@@H](CO)[C@@H]1O2	none
Cc1ncc[nH]1	DENV2 CPE 57 (no result: E-sel inducer)
C[C@@H]1CCCCO[C@@H](CN(C)S(=O)(=O)c2cccs2)[C@H](C)CN([C@H](C)CO)C(=O)c2cc(NC(=O)Nc3ccccc3)ccc2O1	DENV2 CPE 60 (no result: E-sel inducer)
CS(=O)(=O)N1C[C@@H]2N[C@H](C1)[C@@H]2c1ccc(-c2ccccc2)cc1	DENV2 CPE 100 (no result: miR-122 sensor, Cneo AK release)
COc1ccc(-c2ccccc2[C@@H]2[C@H](C#N)N(C(=O)C3CC3)[C@H]2CO)cc1	DENV2 CPE 45 (no result: miR-122 sensor, Cneo AK release)
COc1ccc(CN(C)C[C@H]2OCCCC[C@@H](C)Oc3ccc(NS(=O)(=O)c4cn(C)cn4)cc3C(=O)N([C@@H](C)CO)C[C@H]2C)cc1	none
CN(Cc1ccccc1)S(=O)(=O)c1ccc(NC(=S)NC(=O)C2CCCCC2)cc1	miR-122 sensor 125 (no result: E-sel inducer, DENV2 CPE)
Cc1cc2ccccn2c1C(=O)c1ccccc1Br	DENV2 CPE 42 (no result: E-sel inducer)
CCCNC(=O)C[C@H]1C[C@@H]2c3cc(NS(=O)(=O)c4ccc(OC)cc4)ccc3O[C@@H]2[C@@H](CO)O1	none
COc1ccc2c3c(n(C)c2c1)[C@H](CO)N(C(=O)CC1CC1)CC31CCN(C(=O)C2CCC2)CC1	none (no result: E-sel inducer, miR-122 sensor, Cneo AK release, DENV2 CPE)
[N-]=[N+]=NCc1ccccc1C[C@]1(C(=O)N2CCCCC2)COC(c2ccc(OCCCO)cc2)=N1	none (no result: rRNA inh HTS, E-sel inducer, miR-122 sensor)
CC(=O)N[C@H]1CC[C@H](CCNC(=O)C2CCCC2)O[C@H]1CO	none
O=C(CCl)N(c1ccc(Cl)cc1)c1c[nH]c2ccccc12	rRNA inh HTS -22.6 (no result: E-sel inducer, Cneo AK release, DENV2 CPE)
C[C@@H]1CN([C@@H](C)CO)C(=O)Cc2cc(NC(=O)Nc3ccc(F)cc3)ccc2O[C@@H]1CN(C)S(=O)(=O)c1cn(C)cn1	E-sel inducer 73 (no result: Cneo AK release, DENV2 CPE)
